Laboratory results as given in paper PMC2668213 (Journal of medicinal chemistry, 2008).

Key:
SERT [1] = assay: MicroPET baseline regional brain uptake in anesthetized cynomolgus monkeys; format: in vivo, cynomolgus monkey
[2] = Protein-bound tracer in plasma; format: in vivo, cynomolgus monkey; details: range over the time points of the study
Outline: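 Arterial plasma was sampled after injection of the fluorine-18 labelled test compound during a baseline microPET study in a cynomolgus monkey. Samples spanned 1 to 180 min post-injection. The percentage of tracer bound to plasma protein was determined at each time point. The same samples underwent radio-HPLC metabolite analysis.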

SERT [3] = assay: HRRT PET baseline study in awake rhesus monkey; format: in vivo

## O=C(OCC[18F])C1C2CCC(CC1c1cccc(/C=C\I)c1)N2 (stereo not drawn) [[^18F]1, 2β-Carbo(2-[^18F]fluoroethoxy)-3β-(3′-((Z)-2-iodoethenyl)phenyl)nortropane]
SERT [1]; anesthetized
  time of peak uptake, caudate: 55 min
  time of peak uptake, cerebellum: ~ 27 min
  time of peak uptake, medulla: 35 min
  time of peak uptake, midbrain: 45 min
  time of peak uptake, pons: 45 min
  time of peak uptake, putamen: 45 min
  time of peak uptake, thalamus: 45 min
SERT [1]; anesthetized cynomolgus monkey
  time at which uptake ratios stabilize: ~ 175 minutes
  time at which washout from the SERT-rich brain regions begins: ~ 65 minutes
  time at which washout from the cerebellum begins: ~ 27 minutes
[2]
  percentage of protein-bound tracer in plasma: 5.6 - 8.5%
SERT [3]; awake rhesus
  time of peak uptake, caudate: 45 min
  time of peak uptake, cerebellum: 45 min
  time of peak uptake, medulla: 35 min
  time of peak uptake, midbrain: 45 min
  time of peak uptake, pons: 85 min
  time of peak uptake, putamen: 45 min
  time of peak uptake, thalamus: 45 min
SERT [3]; awake rhesus monkey
  time of peak uptake in thalamus, putamen, midbrain, and caudate: ~ 45 min

## O=C(OCC[18F])C1C2CCC(CC1c1cccc(/C=C\Br)c1)N2 (stereo not drawn) [[^18F]2, 2β-Carbo(2-[^18F]fluoroethoxy)-3β-(3′-((Z)-2-bromoethenyl)phenyl)nortropane]
SERT [1]; anesthetized
  time of peak uptake, cerebellum: ~ 30 min
SERT [1]; anesthetized cynomolgus monkey
  time of peak uptake in the SERT-rich brain regions: 55 to 65 min

## O=C(OCCC[18F])C1C2CCC(CC1c1cccc(/C=C\Br)c1)N2 (stereo not drawn) [[^18F]4, 2β-Carbo(3-[^18F]fluoropropoxy)-3β-(3′-((Z)-2-bromoethenyl)phenyl)nortropane]
SERT [1]; anesthetized cynomolgus monkey
  time of peak uptake in the SERT-rich brain regions: 35 to 45 min
